# Source: PubChem
# MrgX1 agonist: agonists of human MrgX1 receptor; Q96LB2; MrgX1-HEK293 cells, Fluo-4 calcium fluorescence, agonist mode; active compounds read high; B-score at 10 µM; 310,000 compounds, 0.44% hits; AID 588627;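 active = calcium response B-score plate-corrected fluorescence ratio at least 3 library SD, with starting fluorescence B-score inside 5 SD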
#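 System – MrgX1-expressing HEK293 cells · Incubation – cells plated overnight, dye loaded 0.5 h 37 °C, 0.5 h room temperature · Technique – kinetic Fluo-4 NW fluorescence of intracellular calcium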
# MrgX1 allo act: human MrgX1 positive allosteric modulation, primary screen; MrgX1-HEK293, Fluo-4 calcium flux, FDSS; active compounds read high; B-score at 10 µM; 310,000 compounds, 0.63% hits; AID 588675;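 active = plate-corrected calcium response at least 3 library SD above typical, normal starting fluorescence, not activating the receptor alone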;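 note: compound read alongside a low EC10 to EC30 dose of BAM8-22 agonist; peak minus trough fluorescence over baseline measured at the second addition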
# MrgX1 antag: human MrgX1 receptor antagonism, primary screen. B-score at 10 µM. 310,000 compounds, 1.3% hits. Q96LB2. AID 588676. MRGX1-HEK293 calcium flux, Fluo-4, BAM8-22 antagonism; active compounds read low;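 active = calcium-response B-score plate-corrected more than 3 library SD below zero, starting fluorescence within 5 deviations, no agonist response on first addition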;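 note: peak minus trough fluorescence over baseline after final BAM8-22 challenge near maximal dose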
# RGS4 pot: potentiators or activators of RGS4 | B-score at 10 µM | HEK293 M3R/inducible RGS4, carbachol calcium flux Fluo4; active compounds read low | 310,000 compounds, 0.92% hits | AID 463111;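 active = B-score of the integrated calcium signal more than 4 SD below the library mean, with starting fluorescence not abnormally high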;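 note: negative B-score means reduced calcium response which marks RGS4 activation or potentiation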
#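 Assay system: HEK293 FlpIn-TREx cells, stable M3R, doxycycline-inducible RGS4 / Probe or stimulus: carbachol, ECmax concentration / Times: overnight RGS4 induction, 30 min dye load 37 °C, 20 min compound RT / Signal: kinetic calcium fluorescence imaging with Fluo4-AM dye, 2 µM / Measure: Agonist-evoked peak-minus-minimum fluorescence over baseline, integrated ratio, B score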
# RGS4 inh: human RGS4 inhibition; P49798; AID 463165; HEK293 M3R/RGS4 inducible, Fluo-4 calcium flux; active compounds read high; triggered by carbachol at its EC20; 310,000 compounds, 0.45% hits; B-score at 10 µM;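 active = B-score, a plate-corrected calcium signal, over three deviations above library mean, with baseline fluorescence within five deviations of library mean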;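 note: RGS4 expression induced by doxycycline in cells with stable M3 receptor; B-score is computed from the integrated fluorescence ratio over baseline after carbachol; higher B-score means a larger calcium signal and so more RGS4 inhibition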
# Target sequence (P49798 whole entry, looked up): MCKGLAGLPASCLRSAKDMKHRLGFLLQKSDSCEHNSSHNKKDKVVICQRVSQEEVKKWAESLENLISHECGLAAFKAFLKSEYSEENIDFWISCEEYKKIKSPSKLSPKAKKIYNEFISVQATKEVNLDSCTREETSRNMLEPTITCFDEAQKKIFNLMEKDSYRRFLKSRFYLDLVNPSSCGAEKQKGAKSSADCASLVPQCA
# RGS4 inh valid: RGS4 inhibitor validation; HEK293 M3R/RGS4, carbachol calcium Fluo-4 fluorescence; carbachol added at its EC20; 0 = buffer wells, 100 = carbachol control; shares compounds with RGS4 inh; calcium response, % at 10 µM; AID 492999; 1,700 compounds, 65% hits;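 active = duplicate-averaged calcium response above the buffer-only control mean plus 5 SD of those controls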;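 note: integrated fluorescence ratio F max minus min over baseline F0; higher response in RGS4-induced cells means RGS4 inhibition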
# M3R Ca ctr: non-induced cell nonspecific activity of RGS4 inhibitors | shares compounds with RGS4 inh | HEK293 M3R non-induced, carbachol calcium Fluo-4; submaximal (EC20) carbachol stimulus; buffer wells 0%, carbachol control wells 100% | activity (percent), % at 10 µM | 1,900 compounds, 20% hits; call rule not given here;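 note: RGS4 induction absent so cells express M3R without RGS4; higher means more calcium signal and flags a non-specific hit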
# M3R basal Ca ctr: second RGS4 inhibitor counter-screen in uninduced cells lacking carbachol; shares compounds with RGS4 inh; 1,900 compounds, 22% hits; HEK293 M3R/RGS4 non-induced, Fluo-4 calcium, no carbachol; normalised: buffer wells 0%, carbachol wells 100%; calcium response (agonist-mode artifact), % at 10 µM;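 active = duplicate-averaged calcium rise in uninduced cells above buffer wells' mean plus 5 SD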
# Starred values were filed as active, the others as inactive; i = inactive; / = no result shown. In the library only some 3.5% were active in any assay of this set; here they are far more common.
SMILES,MrgX1 agonist,MrgX1 allo act,MrgX1 antag,RGS4 pot,RGS4 inh,RGS4 inh valid,M3R Ca ctr,M3R basal Ca ctr
C=CCn1c(SC(C)CC)nc(O)cc1=O (stereo not given),i,i,i,i,4.8*,i,i,i
Cn1c(CNC(=O)c2ccccc2F)nnc1SCCOc1ccccc1,i,i,i,i,i,/,/,/
COc1ccc(S(=O)(=O)Nc2ccc(S(=O)(=O)Nc3ccc(F)cc3)cc2)cc1C,i,i,i,i,5*,22%*,i,i
CC(=O)Nc1ccc(SCC(=O)OCC(=O)NC(=O)NCc2ccco2)cc1,i,i,i,i,i,/,/,/
CCOC(=O)Cn1nc(C)cc1NC(=O)c1cccnc1,i,i,i,i,i,/,/,/
COCCNC(=S)Nc1cc(OC)c(OC)cc1C#N,/,/,/,i,i,/,/,/
O=C1CC2(CCN(C(=O)c3ccccc3[N+](=O)[O-])CC2)Oc2ccccc21,i,i,i,i,i,/,/,/
COc1cc(C2NC(=O)NC(O)(C(F)(F)F)C2C(=O)c2ccc(Cl)cc2)ccc1O (stereo not given),i,i,i,/,/,/,/,/
COC(=O)c1cc(C)sc1NC(=O)CN1CCN(C(=O)C2CCCO2)CC1 (stereo not given),i,i,i,i,i,/,/,/
CC(C)c1ccc(NC(=O)c2ccc3c(c2)C(=O)N(Cc2cccnc2)C3=O)cc1,i,i,i,i,i,/,/,/
CC(C)/C=C1\CC/C(=C\c2cccnc2)C1=O,i,i,i,i,i,/,i,i
CCN1CCN(CC(=O)N/N=C/c2cc(Br)cs2)CC1,i,i,i,i,i,/,/,/
COc1ccc2oc(=N)c(C(=O)Nc3ccccc3Cl)cc2c1,i,i,i,i,i,/,/,/
N#CC1=C2N=C(N)c3ccccc3N2C2=C(C(=O)CCC2)C1c1ccc(Cl)cc1 (stereo not given),i,i,i,i,7.5*,20%*,28%*,24%*
Cc1ccnc(SCC(=O)NC2CC2)n1,i,i,i,i,i,/,/,/
Cc1ccc(-c2nn(-c3ccccc3)cc2CNCc2ccccc2)cc1,i,i,i,i,i,/,/,/
O=C(NCc1cccnc1)C(=O)NCC1OCCCN1S(=O)(=O)c1ccc(F)cc1 (stereo not given),i,i,i,i,i,/,/,/
COc1ccc(CNC(=O)C(C#N)c2nc3ccccc3nc2N2CCN(C)CC2)cc1 (stereo not given),i,i,i,i,i,/,/,/
O=C(Nc1ccc(S(=O)(=O)Nc2nccs2)cc1)c1cnc(Cl)c(Cl)c1,i,i,i,i,i,/,/,/
O=C(O)c1cc2c(N3CCC(Cc4ccccc4)CC3)ncnc2s1,i,i,i,i,17*,58%*,50%*,i
O=C(Nc1ccncc1)c1cc2ccccc2cc1O,i,i,i,i,i,/,/,/
COc1ccc(C(=O)NNS(=O)(=O)c2ccccc2)cc1OC,i,i,i,i,i,/,/,/
O=C1N=C2SCCN2/C1=C\c1ccc(Cl)cc1,i,i,i,i,25*,85%*,i,i
COc1cc(C(=O)OCc2cc(=O)oc3c(C)c(C)ccc23)ccc1OC(F)F,i,i,i,i,i,/,/,/
